From article PMC4371170 (Learning & Memory, 2015)

Legend:
[1] = test system: global histone H3 acetylation; assay: Immunocytochemistry of global histone H3 acetylation in BLA and dentate gyrus; assay type: in vivo, mice; settings: 10 mg/kg IP, 1 h after administration, qualitative
Procedure, shortened: (§1)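 Mice received vehicle or test compound at 10 mg/kg IP (n = 2/group). They were perfused 1 h after dosing and brain tissue was processed for immunocytochemistry. Global acetyl-H3 or acetyl-H4 immunofluorescence was imaged with DAPI counterstain in the basolateral amygdala and hippocampal dentate gyrus. Assessment was qualitative, from photomicrographs of colocalization.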

lysine 8 on H4 = settings: site regulated by HDAC3; ref Malvaez et al. 2013; cited from earlier work
[2] = 10 mg/kg IP, mouse
C57BL/6J mice [3] = assay: Open-field test; assay type: in vivo; settings: 10 mg/kg IP
C57BL/6J mice [4] = assay: Extinction retention tests after drug without extinction training; assay type: in vivo; settings: 10 mg/kg IP without extinction training
C57BL/6J mice [5] = assay type: in vivo; settings: 10 mg/kg IP after extinction training
Procedure, shortened: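 Adult male C57BL/6J mice, 8–12 wk, group-housed 1 wk at 24°C on a 12-h light–dark cycle with food and water ad libitum, tested in the light phase. At 48 h after fear conditioning, three CS trials in a novel Context B (Plexiglas over shock bars, red light, 1% ammonium hydroxide) were averaged to assign groups (n = 12/group) matched for freezing. Extinction training followed 24 h later. Retention tests of 15 CS trials were run 24 and 48 h later, with freezing to the CS scored automatically.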

[6] = test system: global histone H4 acetylation; assay: Immunocytochemistry of global histone H4 acetylation in BLA and dentate gyrus; assay type: in vivo, mice; settings: 10 mg/kg IP, 1 h after administration, qualitative
Procedure, shortened: as §1

[7] = test system: other HDACs besides HDAC1, HDAC2, HDAC3, and HDAC10; assay: HDAC inhibitory potency against all 11 HDAC enzymes, remaining enzymes; assay type: biochemical; settings: serial dilution starting at 20 μM
HAT activity = settings: ref Nair et al. 2001; cited from earlier work

Row | SMILES | global acetylation of histone H3 in the BLA ([1]; compared with vehicle) | global acetylation of histone H3 in the dentate gyrus [1] | acetylation of lysine 8 on H4 (lysine 8 on H4) | brain penetrance compared with RGFP963 [2] | crossing of the blood brain barrier [2] | time of maximum brain concentration post-drug administration [2] [min] | effect of drug on time spent in the center (C57BL/6J mice [3]; F(2,23) = 0.22, NS) | effect of drug on distance traveled (C57BL/6J mice [3]; F(2,23) = 1.06, NS) | nonspecific effect on extinction retention (C57BL/6J mice [4]) | effect on consolidation of cued fear extinction (C57BL/6J mice [5]) | global H4 acetylation in the BLA [6] | global acetylation of histone H4 in the dentate gyrus [6] | inhibition of any other HDACs [7] | effect on HAT activity (HAT activity)
1 | Nc1cc(F)ccc1NC(=O)/C=C/c1cnn(C/C=C/c2ccccc2)c1 [RGFP966] | seems to increase | seem to decrease | enhance acetylation | lower brain penetrance | able to cross the blood brain barrier | 15 | No significant effect | No significant effect | does not nonspecifically enhance extinction retention | no effect | Neither RGFP966 nor RGFP963 appear to alter | seem to decrease | did not inhibit | –
2 | CC(/C=C/C(=O)NO)=C\[C@@H](C)C(=O)c1ccc(N(C)C)cc1 [trichostatin A] | – | – | – | – | – | – | – | – | – | – | – | – | – | inhibition of HAT activity
